B1: Osa-1-4 twister ribozyme (parent)
chain: CCGCCUAACACUGCCAAUGCCGGUCCCAAGCCCGGAUAAAAGUGGAGGGGGCGG

Variants of B1 are the subject of the data set. Kind of data set: self-cleavage, relative activity (ratio to wild type); higher = more cleavage; co-transcriptional. An outline of the steps:
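Relative activity is the fraction cleaved divided by that of the wild-type ribozyme. The library came from a DNA template for a 54-nucleotide Oryza sativa twister ribozyme, doped at the 48 positions downstream of the cleavage site with 97 % wild-type base and 1 % of each other base. After 2 h of in vitro transcription at 37 °C with co-transcriptional self-cleavage, the RNA was reverse-transcribed with a template-switching oligonucleotide, amplified by PCR and deep-sequenced, and reads with or without upstream sequence gave the cleavage status.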
With A46G C20G, the self-cleavage was 0.04. A46G C20A: the self-cleavage amounted to 0.09. To G45C U37C belongs 0.08; to G45C U37A, 0.05; to G45C U37G, 0.07. To A46C G47A belongs 0.04. The same measure for A46C G47U: 0.04; for A46C G47C: 0.02.

Regarding G45A U43C, the self-cleavage worked out at 0.09. Take G45A U43A: the self-cleavage stood at 0.09. As for G45A U43G, the self-cleavage is 0.06. The same measure for A46C C26A: 0.02. Turning to A46C C26U, the self-cleavage was 0.05. Turning to A46C C26G, the self-cleavage was found to be 0.02. To A46G G49U belongs 0.03; to A46G G49A, 0.03. The same measure for A46G G49C: 0.03; for A46C G51A: 0.07; for A46C G51U: 0.05.

In the case of A46C G51C, the self-cleavage was determined as 0.04.

As for A46G C11U, the self-cleavage worked out at 0.06.

For the variant A46G C11A, the self-cleavage came out at 0.06. To A46G C11G belongs 0.04; to A46G U12A, 0.05. To A46G U12G belongs 0.07. To A46G U12C belongs 0.05. On to A46C G13A, for which the self-cleavage was 0.02. For the variant A46C G13C, the self-cleavage is 0.01. The same measure for A46C G13U: 0.01. A46G G19A: the self-cleavage is 0.05. The same measure for A46G G19U: 0.04.

Consider A46G G19C, for which the self-cleavage turned out to be 0.02. The same measure for A46G A7U: 0.01; for A46G A7G: 0.05; for A46G A7C: 0.02. With A46C G44A, the self-cleavage is 0.05. For the variant A46C G44C, the self-cleavage turned out to be 0.06.

On to A46C G44U, for which the self-cleavage is 0.06. The same measure for G45C U24C: 0.02; for G45C U24A: 0.04; for G45C U24G: 0.01. The same measure for G45U G53U: 0.05.

For the variant G45U G53C, the self-cleavage worked out at 0.03. The same measure for G45U G53A: 0.07; for G45C G51C: 0.05. G45C G51U: the self-cleavage came to 0.05. The same measure for G45C G51A: 0.06; for A46G G45C: 0.03; for A46G G45U: 0.03.

As to A46G G45A, the self-cleavage was found to be 0.06. To A46G C25A belongs 0.02. To A46G C25U belongs 0.05; to A46G C25G, 0.02. To A46G G50C belongs 0.06; to A46G G50A, 0.08. With A46G G50U, the self-cleavage is 0.06. As to A46C C33U, the self-cleavage is 0.03. The same measure for A46C C33A: 0.04. The same measure for A46C C33G: 0.02.

For the variant A46C G54U, the self-cleavage came out at 0.19. With A46C G54C, the self-cleavage came out at 0.08. The same measure for A46C G54A: 0.09; for A46C G53C: 0.04. The same measure for A46C G53U: 0.08; for A46C G53A: 0.07; for A46C G50U: 0.09.

Consider A46C G50A, for which the self-cleavage was found to be 0.1. To A46C G50C belongs 0.08. To A46C A8G belongs 0.02; to A46C A8U, 0.03. As to A46C A8C, the self-cleavage was 0.03. The same measure for A46G G48U: 0.02. The same measure for A46G G48C: 0.03; for A46G G48A: 0.02; for A46U A7G: 0.07. To A46U A7U belongs 0.04. Take A46U A7C: the self-cleavage came to 0.02. The same measure for A46C C15U: 0.04; for A46C C15G: 0.04. The same measure for A46C C15A: 0.03. The same measure for G45C G48C: 0.04; for G45C G48U: 0.02; for G45C G48A: 0.03.

For A46G G30U, the self-cleavage was 0.03.

In the case of A46G G30C, the self-cleavage was found to be 0.01. To A46G G30A belongs 0.02; to A46C G22U, 0.04.

As for A46C G22A, the self-cleavage was 0.06. To A46C G22C belongs 0.03; to A46G G54A, 0.07. To A46G G54C belongs 0.06. To A46G G54U belongs 0.11. For the variant G45U U43C, the self-cleavage was 0.06. To G45U U43G belongs 0.06.

For G45U U43A, the self-cleavage stood at 0.06. For the variant G45C G50A, the self-cleavage came to 0.08. To G45C G50U belongs 0.06; to G45C G50C, 0.07. The same measure for G45C G54U: 0.17; for G45C G54A: 0.08. Take G45C G54C: the self-cleavage is 0.07.

Turning to A46C C32A, the self-cleavage was found to be 0.03. The same measure for A46C C32U: 0.04; for A46C C32G: 0.03; for A46G G42A: 0.05. For A46G G42U, the self-cleavage is 0.04.

Consider A46G G42C, for which the self-cleavage stood at 0.04. G45U U24A: the self-cleavage came to 0.04. The same measure for G45U U24G: 0.02; for G45U U24C: 0.04. To A46U A8U belongs 0.07. To A46U A8G belongs 0.08. On to A46U A8C, for which the self-cleavage was determined as 0.03. To A46C belongs 0.09; to A46G, 0.08. The same measure for A46U: 0.08; for A46G C32A: 0.03.

Regarding A46G C32G, the self-cleavage stood at 0.07. In the case of A46G C32U, the self-cleavage worked out at 0.04. Take A46C C21A: the self-cleavage came to 0.06. To A46C C21G belongs 0.03; to A46C C21U, 0.06. To A46C U12A belongs 0.05.

For the variant A46C U12C, the self-cleavage worked out at 0.04. Take A46C U12G: the self-cleavage was found to be 0.03. The same measure for A46U C15U: 0.06; for A46U C15A: 0.05. For A46U C15G, the self-cleavage came to 0.08. The same measure for G45U G49C: 0.02. The same measure for G45U G49A: 0.04.

With G45U G49U, the self-cleavage is 0.04. As for A46C C25A, the self-cleavage turned out to be 0.03. In the case of A46C C25G, the self-cleavage stood at 0.02. On to A46C C25U, for which the self-cleavage was determined as 0.05. To A46C U24A belongs 0.02; to A46C U24C, 0.04.

As to A46C U24G, the self-cleavage amounted to 0.01. The same measure for A46U C14A: 0.03; for A46U C14U: 0.06. The same measure for A46U C14G: 0.03; for A46G C52A: 0.1; for A46G C52G: 0.24. The same measure for A46G C52U: 0.09; for A46U C20U: 0.1; for A46U C20G: 0.05. Turning to A46U C20A, the self-cleavage is 0.06.

Take A46G G47U: the self-cleavage worked out at 0.06. To A46G G47A belongs 0.06; to A46G G47C, 0.03; to A46G C21G, 0.02. As for A46G C21A, the self-cleavage was 0.07.

With A46G C21U, the self-cleavage was determined as 0.09. For the variant A46G G34C, the self-cleavage came to 0.05. In the case of A46G G34U, the self-cleavage came out at 0.05.

Consider A46G G34A, for which the self-cleavage was determined as 0.06. To G45C G53A belongs 0.06; to G45C G53U, 0.06. The same measure for G45C G53C: 0.05.

As to A46C C20U, the self-cleavage stood at 0.07. The same measure for A46C C20G: 0.03. The same measure for A46C C20A: 0.04.

Consider A46C G30A, for which the self-cleavage turned out to be 0.01. To A46C G30U belongs 0.02. The same measure for A46C G30C: 0.02.

Take A46U C9G: the self-cleavage is 0.06. The same measure for A46U C9U: 0.04; for A46U C9A: 0.02.
